Consider one compound from ChEMBL document CHEMBL3871264, “Design of a novel thiophene inhibitor of 15-lipoxygenase-1 with both anti-inflammatory and neuroprotective properties” (Eur J Med Chem, 2016).

The source made the active and inactive calls. The calls are words filed in the database; no cut-off is given here.

Assay [1] concerns the target T1, Polyunsaturated fatty acid lipoxygenase ALOX15 (Mus musculus) (UniProt P39654).
T1 sequence (whole entry): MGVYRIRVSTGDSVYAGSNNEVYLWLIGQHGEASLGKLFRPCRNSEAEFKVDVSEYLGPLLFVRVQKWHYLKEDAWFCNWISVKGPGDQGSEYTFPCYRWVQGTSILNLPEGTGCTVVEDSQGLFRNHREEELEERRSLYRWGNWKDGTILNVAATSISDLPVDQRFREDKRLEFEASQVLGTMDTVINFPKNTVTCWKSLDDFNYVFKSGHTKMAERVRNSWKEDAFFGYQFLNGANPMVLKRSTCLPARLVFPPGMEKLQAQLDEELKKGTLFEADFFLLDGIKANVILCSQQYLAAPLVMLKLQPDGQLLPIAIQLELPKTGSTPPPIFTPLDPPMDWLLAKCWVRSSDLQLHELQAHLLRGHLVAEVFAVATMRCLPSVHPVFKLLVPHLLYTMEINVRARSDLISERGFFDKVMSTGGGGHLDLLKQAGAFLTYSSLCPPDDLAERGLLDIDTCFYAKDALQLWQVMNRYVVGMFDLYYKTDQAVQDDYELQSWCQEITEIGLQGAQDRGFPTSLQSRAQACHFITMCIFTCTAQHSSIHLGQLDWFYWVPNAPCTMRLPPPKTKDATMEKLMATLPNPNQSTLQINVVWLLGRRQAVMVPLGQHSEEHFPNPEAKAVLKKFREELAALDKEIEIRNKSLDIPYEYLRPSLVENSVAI
Put plainly: Inhibition of 15-LOX-1 in C57bl/6 mouse precision-cut lung slices assessed as reduction in LPS-stimulated IL-12b mRNA expression level at 50 uM incubated for 20 hrs followed by LPS stimulation for 4 hrs in presence of linoleic acid by RT-qPCR analysis. The essentials:
(§1)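 Lung slices, 250 μm, were cut from agarose-filled lungs of male C57bl/6 mice aged 8-10 weeks and cultured at 37 °C in 5% CO2 in supplemented DMEM, 3 slices per well. Inhibitor was given for 20 h with 10 μM linoleic acid. For the last 4 h, 10 ng/ml LPS plus 10 ng/ml IFNγ were added. Read-out was RT-qPCR (10 ng cDNA, GAPDH assay included), in duplicate or triplicate wells, as fold change versus LPS/linoleic acid control, with 4-6 independent experiments.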
Background: In qPCR the cycle at which signal appears reflects the starting amount.

Assay [2] concerns the target T1, Polyunsaturated fatty acid lipoxygenase ALOX15 (Mus musculus). Put plainly: Inhibition of 15-LOX-1 in C57bl/6 mouse precision-cut lung slices assessed as reduction in LPS-stimulated iNOS mRNA expression level at 50 uM incubated for 20 hrs followed by LPS stimulation for 4 hrs in presence of linoleic acid by RT-qPCR analysis. The essentials:
as §1

For assay [3] the target is unchanged. Nature of the assay: Inhibition of 15-LOX-1 in C57bl/6 mouse precision-cut lung slices assessed as reduction in LPS-stimulated IL-12b mRNA expression level at 5 uM incubated for 20 hrs followed by LPS stimulation for 4 hrs in presence of linoleic acid by RT-qPCR analysis. Summed up: as §1

For the compound `CCCCNC(=O)c1cc(-c2ccccc2)sc1N`, the inhibition in assay [1] and in assay [2] was 50% each time. Further, the inhibition entry in assay [3] was “Active”.

As a reminder, the inhibition is the change of the read-out against control, counted positive when it falls.
